Screening results (PubChem BioAssay)
An excerpt weighted towards active compounds, which were near 6.4% of everything screened.
EBV gp42 inh: EBV gp42 inhibition | Fluorescence polarization binding assay, mP read-out | inhibition, % (tested at 21.74 µM) | actives 0.42% (n = 220,000) | AID 1085; in the data active = inhibition above about 50%
Target sequence (Q1HVG2 whole entry, looked up): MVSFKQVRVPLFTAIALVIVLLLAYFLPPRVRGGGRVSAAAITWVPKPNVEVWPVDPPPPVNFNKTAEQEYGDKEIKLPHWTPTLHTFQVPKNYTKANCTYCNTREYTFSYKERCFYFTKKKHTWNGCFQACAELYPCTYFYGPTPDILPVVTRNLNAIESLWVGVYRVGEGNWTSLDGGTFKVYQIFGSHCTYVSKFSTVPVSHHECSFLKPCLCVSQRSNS
GRIN3A LBD mod: modulates the human NR3A ligand-binding domain; actives 2.5% (n = 340,000); Tm shift relative to glycine control, % at 25 µM; NR3A LBD differential scanning fluorimetry, Tm shift; 0% = protein alone, 100% = glycine-bound protein;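 active = melting temperature shift of at least 10% of the positive control shift, at one fixed dose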
WT yeast gro inh: growth inhibition of WT yeast, mitochondrial fusion screen; AID 1362; inhibition, % at 10 µM; mitochondrial fusion phenotypic screen, WT strain; actives 2.1% (n = 190,000); in the data active = inhibition above about 58%; tested in S. cerevisiae
Tb MetRS inh: Trypanosoma brucei MetRS inhibition; purified T. brucei MetRS, ATP depletion, Kinase-Glo luminescence; inhibition, % at 11.9 µM; actives 0.4% (n = 360,000); AID 624268;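 active = inhibition above a per-plate cutoff of the control wells' mean inhibition plus 3 SD, cut at about 5.5% in these data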
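Test system – parasite MetRS enzyme · Reagent – substrates ATP, L-methionine and bulk Escherichia coli tRNA · Doses – 11.9 µM compound single dose, 0.9% DMSO · Times – 15 min enzyme-compound preincubation, 2 h reaction, 10 min detection, 25 °C · Signal – Kinase-Glo luminescence, ATP depletion format · Controls – DMSO-only wells as low control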
MPTP inh: blocks calcium-induced mitochondrial swelling | isolated mouse mitochondria, Ca2+ swelling absorbance, 30 min | inhibition, % at 10 µM | actives 1.4% (n = 360,000);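 active = inhibition of 50% or more, scaled per plate between neutral and stimulator controls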
CHOP inh: inhibitors of CHOP induction in ER stress response; inhibition, % at 10 µM; CHO-K1 CHOP-promoter luciferase, tunicamycin-induced, 15-18 h; actives 3.8% (n = 220,000);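 active = compounds that reduced the stress-induced luciferase reporter signal by more than about 70% of percent inhibition, limit read from the data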
Of the large screens only hits and unclear results are named; the others gave an inactive call.

CC(C)NC(=S)NC(=O)c1ccc(-c2ccccc2)cc1	WT yeast gro inh 66.9
CCN=C1SC(C(=O)Nc2cc(Cl)cc(Cl)c2)CC(=O)N1CC (stereo not given)	CHOP inh 74.6
CN(CC(=O)Nc1ccccc1-c1ccccc1)Cc1ccccc1Cl	WT yeast gro inh 70.3
O=C(NCc1ccc(Cl)cc1)C1CCN(C(=O)Cc2ccccc2)CC1	none (no result: EBV gp42 inh, WT yeast gro inh, CHOP inh)
CC(=O)Nc1ccccc1C(=O)C(=O)Nc1ccc(F)c(Cl)c1	none (no result: EBV gp42 inh, WT yeast gro inh, CHOP inh)
CCCCSc1nnc(CSc2nc3nc(C)cc(C)n3n2)o1	GRIN3A LBD mod 12.2
O=C(/C=C/C=C/c1ccccc1)CC1(O)C(=O)N(CCc2ccccc2)c2ccccc21 (stereo not given)	WT yeast gro inh 60.2, CHOP inh 77.5
COc1ccc2oc(C(=O)OCC(=O)NC(C)(C#N)C3CC3)c(C)c2c1 (stereo not given)	none (no result: EBV gp42 inh, WT yeast gro inh, CHOP inh)
CCS(=O)(=O)NCCCc1ccccc1	none
CC(C)c1ccc(/C=N/Nc2ccc(C(=O)O)cc2)cc1	CHOP inh 84.2
Clc1ccc(-c2nnc3n2CCCC3)cc1	none
CSCCC(NS(=O)(=O)c1ccc(Cl)cc1)C(=O)OCc1c(Cl)cccc1Cl (stereo not given)	CHOP inh 86
CCOC(=O)c1ccc2c(c1)nc(-c1ccc(F)cc1)c1nccn12	none
C=CCn1c(-c2csc3c2CCC(C)C3)n[nH]c1=S (stereo not given)	CHOP inh 80
NC(=S)NNc1ccnc2cc(Cl)ccc12	none
O=C(COc1ccc(Br)cc1)Nc1nc(-c2cccnc2)cs1	none (no result: WT yeast gro inh)
O=C(NCc1ccccc1F)C(=O)NCC1CCCN1S(=O)(=O)c1cccs1 (stereo not given)	none (no result: EBV gp42 inh, WT yeast gro inh, CHOP inh)
COc1ccc(C(=O)n2nc(-c3ccccc3)nc2SC)cc1	GRIN3A LBD mod 17
C[C@@H]1CN([C@H](C)CO)C(=O)c2cc(NS(=O)(=O)c3ccc(F)cc3)ccc2O[C@@H]1CN(C)Cc1ccc(Cl)c(Cl)c1	GRIN3A LBD mod 13.2 (no result: EBV gp42 inh, WT yeast gro inh, CHOP inh)
Cc1cccn2c(=O)c3cc(C#N)c(=O)n(Cc4cccnc4)c3nc12	GRIN3A LBD mod 19 (no result: EBV gp42 inh, WT yeast gro inh, CHOP inh)
COc1ccc(CN(C)C(=O)CCl)cc1	none
CCN(CC)S(=O)(=O)c1ccc(-c2nnc(SCC(=O)Nc3ccc4c(c3)OCO4)o2)cc1	none
Cc1ccc2nc(N(CCCN(C)C)C(=O)c3ccc(S(=O)(=O)N(C)C)cc3)sc2c1	none
COc1cccc(/C=C(\C#N)C(=O)NC2CCS(=O)(=O)C2)c1 (stereo not given)	GRIN3A LBD mod 13.1
N/C(=N\OC(=O)c1cccc2ccccc12)c1cccc([N+](=O)[O-])c1	GRIN3A LBD mod 26
COc1ccc(Nc2ncnc3sc(-c4ccccc4)cc23)cc1OC	GRIN3A LBD mod 13
CCc1ccc(NS(=O)(=O)c2ccc(OC)c3ncccc23)cc1	none (no result: EBV gp42 inh, WT yeast gro inh, CHOP inh)
Cn1c(NCc2ccco2)nc2c1c(=O)n(Cc1ccc(Br)cc1)c(=O)n2C	CHOP inh 89.0
COC(=O)c1[nH]c2ccccc2c1NC(=O)Oc1ccccc1	GRIN3A LBD mod 17
Cc1cc(C)n(CC(O)Cn2c3ccc(Br)cc3c3cc(Br)ccc32)c(=O)n1 (stereo not given)	WT yeast gro inh 91
Cc1cc(C)cc(NC(=O)Nc2ccc3c(c2)N(C)C(=O)CS3)c1	CHOP inh 87
CCC12OC(=N)C(C#N)(C1C)C(C#N)(C#N)C(c1ccccc1)O2 (stereo not given)	none
O=C(Nc1ccccc1C(=O)NCCc1ccccc1)c1ccco1	GRIN3A LBD mod 15.6
Cc1cc(N/N=C/c2ccc(F)cc2)nc(-n2nc(C)cc2C)n1	CHOP inh 90 (no result: WT yeast gro inh)
O=c1c(O)cccc2cc(O)c(O)c(O)c12	EBV gp42 inh 82 (no result: WT yeast gro inh)
COCC(=O)N1CCCC(C(=O)c2ccc(-c3ccccc3)c(F)c2)C1 (stereo not given)	WT yeast gro inh 58.6
COc1cc2c(cc1NC(=O)CSc1nc3ccccc3[nH]1)oc1ccccc12	GRIN3A LBD mod 14.2, WT yeast gro inh 64.1, CHOP inh 95.1
O=C(COc1ccccc1)Nc1nc2cc3c(cc2s1)OCCO3	none (no result: EBV gp42 inh, WT yeast gro inh, CHOP inh)
COc1ccc(OC)c(NC(=O)c2ccc(NS(=O)(=O)c3c(C)noc3C)cc2)c1	none
CC(/C=C1\SC(=S)N(NS(=O)(=O)c2ccccc2)C1=O)=C\c1ccccc1	none (no result: WT yeast gro inh)
COc1ccc(C(C#N)N2N=C(c3ccccc3)CC2c2ccccc2)cc1OC (stereo not given)	none
CC(C)CCNC(=O)CN(CC1CCCO1)C(=O)CCC(=O)Nc1ccccn1 (stereo not given)	WT yeast gro inh 70
Cc1[nH]n(C(N)=S)c(=O)c1N=Nc1cc(C(F)(F)F)ccc1Cl	GRIN3A LBD mod 11.6 (no result: EBV gp42 inh, WT yeast gro inh, CHOP inh)
Cc1ccc(C(=O)CC(=O)c2ccccc2)cc1	GRIN3A LBD mod 34.1 (no result: EBV gp42 inh, WT yeast gro inh, CHOP inh)
CCOC(=O)C(Cc1ccccc1)C(=O)c1ccco1 (stereo not given)	none (no result: EBV gp42 inh, WT yeast gro inh, CHOP inh)
O=C(O)c1ccc(N=N/C(=N\Nc2ccc(C(=O)O)cc2)c2ccccc2)cc1	GRIN3A LBD mod 23 (no result: EBV gp42 inh, WT yeast gro inh, CHOP inh)
CC(=O)C(Sc1ncnc2sc3c(c12)CCCC3)C(C)=O	WT yeast gro inh 76
O=S(=O)(Nc1cccc(CCc2ccccn2)c1)c1ccc2ccccc2c1	CHOP inh 84
O=C(COC(=O)C1CCC1)Nc1cccc(S(=O)(=O)N2CCOCC2)c1	none (no result: EBV gp42 inh, WT yeast gro inh, CHOP inh)
Cn1cnnc1SCC(=O)Nc1cccc(S(=O)(=O)N2CCOCC2)c1	none
COc1cccc(/C=C2\SC(=S)N(N3C(=O)CCCC3=O)C2=O)c1	GRIN3A LBD mod 24
O=C(CNC(=S)NC(=O)c1cccs1)c1ccccc1	none
Cc1nc(N2CCCCC2)c(C#N)c(C)c1[N+](=O)[O-]	CHOP inh 73.6
CCOC(=O)c1c(C)[nH]c(C)c1C(=O)COC(=O)/C=C/c1cccc(F)c1	none
CCc1nccn1CCC(=O)NC1CC(C)(C)Cc2c1cnn2-c1ccc(C)cc1 (stereo not given)	none (no result: EBV gp42 inh, WT yeast gro inh, CHOP inh)
CC(C)N1C/C(=C/c2ccsc2)C(=O)/C(=C/c2ccsc2)C1	none
COc1ccccc1N1CCN(C(=O)C(F)F)CC1	none
COCCNC(=O)C(=O)NCC1OCCN1S(=O)(=O)c1ccc2c(c1)OCCO2 (stereo not given)	none (no result: WT yeast gro inh)
CCOc1ccc2nc(N3CCCC(C(=O)NCCCN4CCCCC4)C3)sc2c1 (stereo not given)	none (no result: EBV gp42 inh, WT yeast gro inh, CHOP inh)
CCCCn1c2nc3ccccc3nc2c2c(=O)n(CCC)cnc21	none
CN(Cc1ccc(OC(F)F)cc1)Cc1nc2c(Br)cc(Br)cc2c(=O)[nH]1	WT yeast gro inh 70
CC(NS(=O)(=O)c1ccc(Cl)cc1)C(c1cccs1)N1CCN(C)CC1 (stereo not given)	none
CC(=O)NCCOc1c(C)cc(S(N)(=O)=O)cc1C	none
COc1ccc(NC(=O)C2Cc3ccccc3CN2C(=O)c2ccccc2)cn1 (stereo not given)	EBV gp42 inh 64
O=C(OC1CCN(c2ncc(C(F)(F)F)cc2Cl)CC1)c1cccc(C(F)(F)F)c1	none
CC1=CSC2=NC(C(F)(F)F)(C(F)(F)F)NC(=O)N12	none (no result: WT yeast gro inh)
CCSc1n[nH]c(=S)s1	none
Cc1c([C@H]2[C@@H](CC#N)C2(C)C)c2ccccc2n1C	none
